The values below come from ChEMBL document CHEMBL4627345, “Anti-inflammatory effect and inhibition of nitric oxide production by targeting COXs and iNOS enzymes with the 1,2-diphenylbenzimidazole pharmacophore” (Bioorg Med Chem, 2020).

The nature of series [1]: Cytotoxicity against mouse RAW264.7 cells assessed as cell viability at 100 uM measured after 24 hrs by MTT assay relative to control. The class given is cell-based. The note with it: read-out: Activity. In a few lines:
(§1)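 RAW 264.7 murine macrophages grown in RPMI-1640 with 10% heat-inactivated FBS at 37 °C, 5% CO2. Cells seeded at 4 x10^4 per well and exposed 24 h to 0–500 µM compound (DMSO 0.2% final). Medium replaced with 0.5 mg/mL MTT for 4 h, formazan dissolved in isopropanol, absorbance read at 570 nm. Triplicates in three independent experiments.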
Background: Formazan colour is commonly taken as a measure of viable cells.

The test system of another series is Rattus norvegicus. In words: Antiinflammatory activity in Wistar rat assessed as inhibition of carrageenan-induced paw edema formation at 100 mg/kg, po administered 1 hr before carrageenan stimulation and measured after up to 6 hrs relative to control. The class given is functional. In a few lines: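 Male Wistar rats (250–300 g), N = 5 per group, dosed orally 1 h before 0.1 mL of 1% carrageenan in physiological saline was injected into the right paw. Paw volume was read by plethysmometer at 0, 1, 2, 3, 4, 5 and 6 h. Edema was taken as the right-minus-left paw volume difference. % inhibition = (untreated − treated)/untreated × 100 at each time point.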
Background: The carrageenan paw model is a standard test of acute inflammation.

Series [2] has as its target T1, Prostaglandin G/H synthase 2 (Homo sapiens, UniProt P35354).
T1 sequence (P35354 whole entry): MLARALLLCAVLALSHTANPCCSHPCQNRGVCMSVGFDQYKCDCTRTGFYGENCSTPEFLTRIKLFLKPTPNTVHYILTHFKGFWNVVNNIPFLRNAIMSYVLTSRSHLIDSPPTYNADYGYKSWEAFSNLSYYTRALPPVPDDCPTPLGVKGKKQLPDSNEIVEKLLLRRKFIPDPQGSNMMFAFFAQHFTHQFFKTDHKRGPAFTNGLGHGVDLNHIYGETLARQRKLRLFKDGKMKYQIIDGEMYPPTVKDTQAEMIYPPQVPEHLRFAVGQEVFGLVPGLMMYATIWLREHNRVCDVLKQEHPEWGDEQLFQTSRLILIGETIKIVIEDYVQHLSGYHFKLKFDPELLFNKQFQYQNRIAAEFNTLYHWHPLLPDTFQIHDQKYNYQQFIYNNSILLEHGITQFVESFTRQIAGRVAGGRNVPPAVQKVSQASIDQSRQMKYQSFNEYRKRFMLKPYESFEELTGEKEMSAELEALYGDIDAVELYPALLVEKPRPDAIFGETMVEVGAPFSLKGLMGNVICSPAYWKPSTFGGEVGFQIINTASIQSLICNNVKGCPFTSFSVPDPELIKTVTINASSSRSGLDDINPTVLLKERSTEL
In words: Inhibition of human recombinant COX-2 using arachidonic acid as substrate preincubated for 15 mins followed by substrate addition and measured after 5 mins by […]-based fluorescence assay. An outline of the steps: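 Human recombinant COX-2 preincubated 15 min in buffer with compound (100 µM) or DuP-697 as reference. ADHP and arachidonic acid then added, and resorufin fluorescence read after 5 min (ex 530–540 / em 585–595 nm).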

For series [3], the target named is T2, Nitric oxide synthase, inducible (Mus musculus) (UniProt P29477).
T2 sequence (whole entry): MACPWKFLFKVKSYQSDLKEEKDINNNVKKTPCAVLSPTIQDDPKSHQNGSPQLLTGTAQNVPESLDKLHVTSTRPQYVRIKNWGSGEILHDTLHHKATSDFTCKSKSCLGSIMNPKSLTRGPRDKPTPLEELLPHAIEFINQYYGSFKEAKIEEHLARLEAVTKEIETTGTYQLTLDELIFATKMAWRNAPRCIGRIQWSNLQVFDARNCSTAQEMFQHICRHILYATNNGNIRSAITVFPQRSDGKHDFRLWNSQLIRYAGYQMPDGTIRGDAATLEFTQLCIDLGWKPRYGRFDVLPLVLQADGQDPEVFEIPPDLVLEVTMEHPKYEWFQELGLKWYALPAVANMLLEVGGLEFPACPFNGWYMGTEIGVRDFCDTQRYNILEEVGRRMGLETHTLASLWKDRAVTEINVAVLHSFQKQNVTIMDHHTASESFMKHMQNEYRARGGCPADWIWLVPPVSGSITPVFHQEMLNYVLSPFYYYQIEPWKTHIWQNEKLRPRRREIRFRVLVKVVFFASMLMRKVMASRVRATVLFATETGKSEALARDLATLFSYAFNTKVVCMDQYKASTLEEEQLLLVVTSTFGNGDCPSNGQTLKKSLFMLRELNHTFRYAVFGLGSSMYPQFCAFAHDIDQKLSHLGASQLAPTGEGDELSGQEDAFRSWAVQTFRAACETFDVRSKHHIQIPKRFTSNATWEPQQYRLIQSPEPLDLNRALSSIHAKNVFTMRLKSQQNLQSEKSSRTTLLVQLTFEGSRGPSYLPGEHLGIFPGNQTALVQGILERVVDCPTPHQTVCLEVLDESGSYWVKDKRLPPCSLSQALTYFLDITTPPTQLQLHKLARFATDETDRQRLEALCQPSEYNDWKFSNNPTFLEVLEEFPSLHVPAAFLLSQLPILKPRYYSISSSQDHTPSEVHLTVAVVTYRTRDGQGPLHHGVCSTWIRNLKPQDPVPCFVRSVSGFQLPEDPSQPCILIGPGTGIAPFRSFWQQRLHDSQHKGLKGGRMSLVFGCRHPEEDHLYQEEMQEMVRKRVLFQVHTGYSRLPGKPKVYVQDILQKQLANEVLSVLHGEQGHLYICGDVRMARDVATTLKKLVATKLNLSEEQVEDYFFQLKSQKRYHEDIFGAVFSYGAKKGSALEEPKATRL
In words: Inhibition of iNOS in mouse macrophages assessed as reduction in LPS-induced nitric oxide production at 100 uM incubated for overnight by griess assay relative to control. In a few lines:
(§2)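 Murine macrophages seeded at 4 x10^4 per well with compound at 50 or 100 µM, with or without LPS (100 ng/mL), overnight under standard conditions. Supernatant mixed 1:1 with Griess reagent and read at 570 nm. Nitrite quantified from a NaNO2 standard curve. Triplicates in three independent experiments.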
Background: Griess reagent forms a coloured azo dye with nitrite.

In series [4] the target is T3, Prostaglandin G/H synthase 1 (Bos taurus) (UniProt O62664).
T3 sequence (whole entry): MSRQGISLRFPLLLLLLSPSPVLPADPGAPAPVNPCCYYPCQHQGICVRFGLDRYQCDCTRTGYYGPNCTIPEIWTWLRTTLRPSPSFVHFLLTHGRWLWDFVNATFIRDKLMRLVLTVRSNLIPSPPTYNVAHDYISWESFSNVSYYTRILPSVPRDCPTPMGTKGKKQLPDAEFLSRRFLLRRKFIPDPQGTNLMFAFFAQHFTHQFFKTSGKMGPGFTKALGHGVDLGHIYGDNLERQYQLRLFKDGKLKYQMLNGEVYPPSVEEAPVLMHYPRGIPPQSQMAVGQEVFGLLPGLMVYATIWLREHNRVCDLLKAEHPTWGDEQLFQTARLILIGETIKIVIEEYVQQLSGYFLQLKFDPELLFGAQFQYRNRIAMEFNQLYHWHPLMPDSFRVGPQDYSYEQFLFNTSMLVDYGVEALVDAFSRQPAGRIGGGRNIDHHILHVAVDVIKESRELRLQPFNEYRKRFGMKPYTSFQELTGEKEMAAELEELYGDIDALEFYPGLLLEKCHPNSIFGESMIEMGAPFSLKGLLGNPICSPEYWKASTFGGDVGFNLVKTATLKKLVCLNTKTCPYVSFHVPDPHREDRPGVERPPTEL
In words: Inhibition of bovine COX1 at 100 uM using arachidonic acid as substrate preincubated for 5 mins followed by substrate addition and measured after 5 mins by […]-based fluorescence assay relative to control. In a few lines:
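Bovine COX-1 preincubated 5 min in buffer with compound (100 µM) or SC-560 as reference. ADHP and arachidonic acid then added, and resorufin fluorescence read after 5 min (ex 530–540 / em 585–595 nm). Resorufin arises from ADHP reacting with the COX-derived PGG2.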

Series [5] deals with T2, Nitric oxide synthase, inducible (Mus musculus). In words: Inhibition of iNOS in mouse macrophages assessed as reduction in LPS-induced nitric oxide production at 50 uM incubated for overnight by griess assay relative to control. In a few lines:
as §2

Series [6] in a line: Selectivity index, ratio of inhibition of human recombinant COX-2 at 100 uM to inhibition of bovine COX-1 at 100 uM. An outline of the steps:
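SI is COX-2/COX-1 activity ratio. Percent inhibition at 100 µM: human recombinant COX-2 (15 min preincubation) and bovine COX-1 (5 min preincubation). Fluorometric ADHP/arachidonic acid read-out after 5 min.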

A short description of series [7]: Cytotoxicity against mouse RAW264.7 cells assessed as cell viability at 500 uM measured after 24 hrs by MTT assay relative to control. The class given is cell-based. The settings on record: read-out: Activity. An outline of the steps:
as §1

Molecules are shown by their SMILES. Activity calls are given as the source filed them. The rule behind the calls is not given here.

In general, inhibition refers to how much of the control response was suppressed. The term IC50 denotes the midpoint of a concentration-inhibition curve. For the molecule `Nc1ccc(-n2c(-c3ccc(Cl)cc3)nc3ccccc32)cc1`, the viability at 24 h, 100 µM in series [1] was over 90%. Besides, in the series with Rattus norvegicus, the inhibition result is “Active”. In series [2], the IC50 came to 193 µM. In addition, the inhibition was determined as 52.2% in series [3], 39% in series [4] and 24.9% in series [5]. In addition, in series [6], the Selectivity Index was determined as 1.15. In addition, in series [7], the viability at 24 h, 500 µM was at least 80%.
As to `Nc1ccc(-c2nc3ccccc3n2-c2ccc(N)cc2)cc1`, in series [1], the viability at 24 h, 100 µM was over 90%. In the series on Rattus norvegicus, the inhibition result was “Active”. Besides, the IC50 in series [2] was determined as 173 µM. Also, the values for the inhibition in series [3], in series [4] and in series [5] were 44.1%, 29.7% and 42.5%, respectively. Also, the Selectivity Index in series [6] was determined as 1.55. Further, the viability at 24 h, 500 µM in series [7] was at least 80%.
